Rows were chosen to be rich in hits. Some 2.4% of all compounds tested hit in one or more screens of this group.
Rin1-Abl PPI inh – inhibitors of Rin1-Abl protein binding, primary screen, biochemical, TR-FRET. Tyrosine-protein kinase ABL1 (Homo sapiens) + Ras and Rab interactor 1 (Homo sapiens), …. inhibition, % at 7.35 µM. 360,000 compounds, 0.4% hits. AID 588664, 2011; in the data active = inhibition above about 5%, passing the limit was not always enough
HNF4A DNA FP – change in binding of human HNF4A to DNA, primary screen, biochemical, fluorescence polarization, FITC-DNA | Hepatocyte nuclear factor 4-alpha (Homo sapiens), P41235 | 1 h | activity change, % at 10 µM | 360,000 compounds, 0.3% hits | AID 1224865, 2016; in the data active = activity change above about 30%, passing the limit was not always enough
TPT1 inh – Candida albicans TPT1 enzyme inhibitors, primary screen, biochemical, fluorescence polarization; recombinant caTPT1, FP RNA substrate dephosphorylation; inhibition, % at 5 µM; 300,000 compounds, 0.81% hits;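 active = inhibition above the mean of all tested compounds plus 3 SD, set per screening campaign, cut at about 24% in these data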;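 also: plate controls were DMSO alone for no effect and ferristatin control at 100 nM for full effect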
Neddyl block – inhibitors of cullin neddylation, primary screen, biochemical, TR-FRET, uHTS, NAE and Ubc12; NEDD8-conjugating enzyme Ubc12 (Homo sapiens) + NEDD8-activating enzyme E1 regulatory …; inhibition, % at 25 µM; 360,000 compounds, 0.58% hits; in the data active = inhibition above about 36%
Target sequence (P61081 whole entry, looked up): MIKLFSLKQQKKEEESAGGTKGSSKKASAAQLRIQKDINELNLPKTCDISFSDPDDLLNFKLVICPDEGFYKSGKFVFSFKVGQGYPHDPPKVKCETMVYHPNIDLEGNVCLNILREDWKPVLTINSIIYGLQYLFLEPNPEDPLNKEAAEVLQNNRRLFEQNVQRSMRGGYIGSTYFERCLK
Target sequence (Q13564 whole entry, looked up): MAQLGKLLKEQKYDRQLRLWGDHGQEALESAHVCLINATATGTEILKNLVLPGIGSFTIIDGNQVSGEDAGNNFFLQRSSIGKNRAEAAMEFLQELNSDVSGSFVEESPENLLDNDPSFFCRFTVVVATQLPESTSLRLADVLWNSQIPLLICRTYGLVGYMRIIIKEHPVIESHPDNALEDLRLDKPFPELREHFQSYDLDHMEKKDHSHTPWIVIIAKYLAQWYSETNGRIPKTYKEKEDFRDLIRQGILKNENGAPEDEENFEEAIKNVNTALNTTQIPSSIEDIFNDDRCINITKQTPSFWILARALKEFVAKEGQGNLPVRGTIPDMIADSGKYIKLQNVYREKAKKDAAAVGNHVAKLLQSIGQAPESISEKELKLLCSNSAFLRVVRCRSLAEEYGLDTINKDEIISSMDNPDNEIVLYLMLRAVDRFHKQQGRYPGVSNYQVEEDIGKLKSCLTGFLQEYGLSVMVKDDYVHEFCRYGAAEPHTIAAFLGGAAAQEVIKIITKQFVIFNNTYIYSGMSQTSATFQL
Rpn11 inh – Rpn11 (PSMD14) deubiquitinase inhibitors, primary screen, biochemical, fluorescence polarization, uHTS | 26S proteasome non-ATPase regulatory subunit 14 (Homo sapiens), O00487 | human 26S proteasome, Ub4-pepOG fluorescence polarization; 20S core pre-blocked with epoxomicin | inhibition, % at 20 µM | 360,000 compounds, 0.59% hits | AID 588493, 2011;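 active = inhibition at 20 µM, scaled to each plate's controls, above about 33%, limit read from the data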
CSN deneddyl inh – inhibitors of CSN-mediated cullin deneddylation, primary screen, biochemical, fluorescence polarization, uHTS. Purified CSN, SCF-Nedd8-OG deneddylation. inhibition, % at 12.5 µM. 360,000 compounds, 0.38% hits;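 active = pattern-corrected inhibition above about 35%, with an unprinted fluorescence ratio check between 0.5 and 1.5, limit read from the data, passing the limit was not always enough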;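 also: 0% = enzyme with substrate and 100% = substrate without enzyme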
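Test system: purified human Csn5 enzyme expressed in HEK293T cells. Amount: 0.24 nM enzyme. Reagent: SCFSkp2-Nedd8OG substrate at 10 nM final. Schedule: 90 min incubation of compound, enzyme and substrate at room temperature. Detection: fluorescence polarization. Read-out: % inhibition of substrate cleavage by Csn5.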
Rpn11 confirm – Rpn11 (PSMD14) deubiquitinase inhibitors, confirmation, biochemical, fluorescence polarization, single concentration | shares compounds with Rpn11 inh | purified human 26S proteasome, Ub4-pepOG fluorescence polarization; proteasome pretreated with epoxomicin | inhibition, % at 20 µM | 1,900 compounds, 29% hits | AID 602318, 2012
MMP-2 counter – MMP-2 enzyme inhibition, confirmation, counter-screen for RPN11 inhibitor project, biochemical, fluorescence, single concentration; shares compounds with Rpn11 inh; recombinant MMP-2, FRET peptide cleavage fluorescence; inhibition, % at 20 µM; 1,900 compounds, 4% hits;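 also: human MMP-2 activated beforehand with APMA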
Thrombin FP – bovine thrombin protease inhibition, confirmation, counter-screen for Rpn11 inhibitor project, biochemical, fluorescence polarization, single concentration; bovine thrombin cleavage of Ub4-pepOG; 1,900 compounds, 13% hits; inhibition, % at 20 µM; shares compounds with Rpn11 inh;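 active = mean inhibition at least 40% at 20 µM, or signal 3 deviations below plate average, so some actives read negative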;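 also: plate controls were thrombin with DMSO for no effect and buffer wells lacking thrombin for full effect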
* hit, by the source's call. Rule as the data show it, unless noted: active = inhibition above about 40%; inactive = the rest.

For CCOC(=O)c1sc(N2C(=O)C(O)=C(C(=O)c3ccco3)C2c2cccc(Cl)c2)nc1C (stereo not drawn) the results were Rin1-Abl PPI inh -4, HNF4A DNA FP 4, TPT1 inh 8, Neddyl block -3, Rpn11 inh 55*, CSN deneddyl inh 2, Rpn11 confirm 15, MMP-2 counter 39 and Thrombin FP 5.
For COc1ccc(S(=O)(=O)N2CCC3(CC2)OCCO3)cc1 the results were Rin1-Abl PPI inh -1, HNF4A DNA FP -4, TPT1 inh -5, Neddyl block -1, Rpn11 inh 19 and CSN deneddyl inh 6.
COCCNC(=S)N/N=C(\C)c1ccc(O)cc1 was read as Rin1-Abl PPI inh -1, HNF4A DNA FP 1, TPT1 inh 3, Neddyl block -2, Rpn11 inh -2 and CSN deneddyl inh 4.
CC(C)N(C(=O)NC(=O)Nc1ccccn1)S(C)(=O)=O was read as Rin1-Abl PPI inh -5, HNF4A DNA FP 4, TPT1 inh 2, Neddyl block 27, Rpn11 inh 4 and CSN deneddyl inh 3.
Screening COc1ccc2nc(SCC(=O)Nc3ccc(S(=O)(=O)N4CCCC4)cc3)c(C#N)cc2c1 returned Rin1-Abl PPI inh -7, HNF4A DNA FP 18, TPT1 inh 1, Neddyl block inactive, Rpn11 inh 40*, CSN deneddyl inh 10, Rpn11 confirm 21, MMP-2 counter -35 and Thrombin FP 3.
For COc1ccccc1-c1cc(C(=O)Nc2cc(C)nn2-c2ccccc2)no1 the results were Rin1-Abl PPI inh 0, HNF4A DNA FP 6, TPT1 inh 0, Neddyl block 24, Rpn11 inh 59*, CSN deneddyl inh 31, Rpn11 confirm 65*, MMP-2 counter -20 and Thrombin FP 9.
For Cc1cc(C)c(S(=O)(=O)n2ccc(-c3ccc(OCCN(C)c4ccccn4)cc3)n2)c(C)c1 the results were Rin1-Abl PPI inh 6, HNF4A DNA FP 2, TPT1 inh -2, Neddyl block 0, Rpn11 inh 92*, CSN deneddyl inh 3, Rpn11 confirm -39, MMP-2 counter -14 and Thrombin FP -13.
For COc1cc(/C=C(\NC(=O)c2ccccc2)C(=O)NC(C(=O)O)c2ccccc2)cc(OC)c1OC (stereo not drawn) the results were Rin1-Abl PPI inh 0, HNF4A DNA FP 2, TPT1 inh 0, Neddyl block 1, Rpn11 inh -5 and CSN deneddyl inh -2.
For CN(C)/C=C(\C#N)c1nc2ccccc2[nH]1 the results were Rin1-Abl PPI inh 1, HNF4A DNA FP 2, TPT1 inh -3, Neddyl block 2, Rpn11 inh 7 and CSN deneddyl inh 9.
For CN(C(=O)COC(=O)CNC(=O)c1ccc2ccccc2c1)c1c(N)n(Cc2ccccc2)c(=O)[nH]c1=O the results were Rin1-Abl PPI inh 3, HNF4A DNA FP 2, TPT1 inh 1, Neddyl block -7, Rpn11 inh -3 and CSN deneddyl inh 1.
`CCOC(=O)c1cc(-c2ccccc2)sc1NC(=O)C(C)N1C(=O)NC(C)(c2ccc(Cl)cc2)C1=O` (stereo not drawn) gave Rin1-Abl PPI inh -1, HNF4A DNA FP 51*, TPT1 inh 5, Neddyl block -3, Rpn11 inh 120*, CSN deneddyl inh 6, Rpn11 confirm 13, MMP-2 counter 11 and Thrombin FP 4.
For CN(C)/C=C/C(=O)c1ccc(OCCN(C)c2ccccn2)cc1 the results were Rin1-Abl PPI inh 3, HNF4A DNA FP 0, TPT1 inh 14, Neddyl block -11, Rpn11 inh 0 and CSN deneddyl inh 2.
For COc1ccccc1-n1cc(C(=O)c2cc(Cl)ccc2O)cc(C#N)c1=O the results were Rin1-Abl PPI inh 1, HNF4A DNA FP 7, TPT1 inh 13, Neddyl block -10, Rpn11 inh 47*, CSN deneddyl inh 4, Rpn11 confirm 17, MMP-2 counter -23 and Thrombin FP 8.
Screening O=C1CC(c2ccccc2)Oc2cc(O)cc(O)c21 (stereo not drawn) returned Rin1-Abl PPI inh 0, HNF4A DNA FP -5, TPT1 inh -4, Neddyl block 1, Rpn11 inh -2 and CSN deneddyl inh 0.
Cc1ccc2nc3ccc(N4CCN(C)CC4)nn3c(=O)c2c1 was read as Rin1-Abl PPI inh 0, HNF4A DNA FP 2, TPT1 inh -4, Rpn11 inh -4 and CSN deneddyl inh 4.
CS(=O)(=O)c1ccc(C(=O)OCC(=O)NCc2cccs2)cc1[N+](=O)[O-] was read as Rin1-Abl PPI inh 0, HNF4A DNA FP 4, Neddyl block -2, Rpn11 inh 41*, CSN deneddyl inh 7, Rpn11 confirm -23, MMP-2 counter -32 and Thrombin FP -33.
For CC(C)(O)C#Cc1ccc(CN2CCCC(CNC(=O)c3ccco3)C2)cc1 (stereo not drawn) the results were Rin1-Abl PPI inh 4, HNF4A DNA FP -2, TPT1 inh -1, Neddyl block -6, Rpn11 inh 2 and CSN deneddyl inh -1.
For CCS(=O)(=O)C1=NN2C(=N)/C(=C\c3ccc(OC(=O)c4ccco4)c(OC)c3)C(=O)N=C2S1 the results were Rin1-Abl PPI inh 1, HNF4A DNA FP 20, TPT1 inh 7, Neddyl block -73, Rpn11 inh 46*, CSN deneddyl inh 22, Rpn11 confirm 22, MMP-2 counter -4 and Thrombin FP 19.
Screening Cc1ccc(-c2csc(Nc3ccc(S(N)(=O)=O)cc3)n2)o1 returned Rin1-Abl PPI inh 1, HNF4A DNA FP 18, TPT1 inh 14, Neddyl block -11, Rpn11 inh 46*, CSN deneddyl inh 7, Rpn11 confirm 0, MMP-2 counter -1 and Thrombin FP -6.
For Cc1ccc(-n2nnnc2-c2ccccc2)cc1 the results were Rin1-Abl PPI inh 0, HNF4A DNA FP 3, TPT1 inh 4, Neddyl block 3, Rpn11 inh -5 and CSN deneddyl inh -8.
